Measured values: ChEMBL document CHEMBL1127648, “Synthesis of 2-piperazinylbenzothiazole and 2-piperazinylbenzoxazole derivatives with 5-HT3 antagonist and 5-HT4 agonist properties” (J Med Chem, 1994)

Tests used:
[1] = target: T1, Serotonin 1 (5-HT1) receptor (Rattus norvegicus, UniProt P28564+P30940+P19327+P28565); assay: Binding affinity towards 5-hydroxytryptamine 1 receptor using [3H]5-HT as radioligand; assay type: protein assay
Method in brief: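 Rat cortex homogenized in 50 mM Tris-HCl and preincubated at 37 °C for 10 min. Membranes were resuspended with 0.1% ascorbic acid and 10 μM pargyline. Incubated with 0.3 nM [3H]-5-HT and varying test concentrations at 37 °C for 10 min, then filtered and counted by scintillation. IC50 is the mean of 4–6 experiments.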

[2] = target: T2, Serotonin 3 (5-HT3) receptor (Rattus norvegicus, UniProt P35563+Q9JJ16); assay: Inhibition of [3H]BRL-43694 binding to rat 5-hydroxytryptamine 3 receptor; assay type: protein-complex assay
T2 sequence (P35563 whole entry): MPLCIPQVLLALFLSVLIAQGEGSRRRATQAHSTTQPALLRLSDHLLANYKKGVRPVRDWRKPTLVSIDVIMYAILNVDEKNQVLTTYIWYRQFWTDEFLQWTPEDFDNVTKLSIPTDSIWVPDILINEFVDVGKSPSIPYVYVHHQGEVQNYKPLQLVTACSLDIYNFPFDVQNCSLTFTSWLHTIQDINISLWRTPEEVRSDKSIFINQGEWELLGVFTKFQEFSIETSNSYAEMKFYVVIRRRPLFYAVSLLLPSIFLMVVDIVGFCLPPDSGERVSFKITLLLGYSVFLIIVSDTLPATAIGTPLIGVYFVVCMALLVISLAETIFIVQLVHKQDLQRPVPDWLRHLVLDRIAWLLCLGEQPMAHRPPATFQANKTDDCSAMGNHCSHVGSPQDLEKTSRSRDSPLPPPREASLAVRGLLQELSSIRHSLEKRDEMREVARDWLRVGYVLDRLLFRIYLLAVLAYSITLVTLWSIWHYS
T2 sequence (Q9JJ16 whole entry): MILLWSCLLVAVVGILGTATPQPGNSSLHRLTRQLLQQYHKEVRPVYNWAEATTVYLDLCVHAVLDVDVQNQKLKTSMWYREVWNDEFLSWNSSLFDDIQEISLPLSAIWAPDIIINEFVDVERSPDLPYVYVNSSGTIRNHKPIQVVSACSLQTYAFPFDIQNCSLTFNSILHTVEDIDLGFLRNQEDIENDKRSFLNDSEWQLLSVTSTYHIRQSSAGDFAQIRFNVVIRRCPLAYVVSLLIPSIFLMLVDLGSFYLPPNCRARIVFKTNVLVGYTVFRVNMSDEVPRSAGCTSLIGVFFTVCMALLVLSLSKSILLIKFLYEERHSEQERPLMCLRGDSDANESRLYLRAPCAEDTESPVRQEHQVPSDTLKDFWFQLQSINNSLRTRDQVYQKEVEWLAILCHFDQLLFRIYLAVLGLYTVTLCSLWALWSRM

D(2) dopamine receptor = D(2) dopamine receptor (Rattus norvegicus, UniProt P61169); assay: Displacement of [3H]spiroperidol from D2 dopamine receptor
Cavia porcellus [3] = species: Cavia porcellus; assay: The compound was evaluated for the percentage inhibition in guinea pig ileum stimulated with 10 uM 5-HT and tested at fixed concentration of 10 uM; assay type: functional
Method in brief: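 Guinea pig ileum in oxygenated physiological solution with 1 μM methysergide at 37 °C, isometric recording, 0.5 g resting tension. Response to 10 μM 5-HT set as 100%. After 30 min incubation with compound at 10 μM, 5-HT was re-added; response expressed as % of the previous 5-HT response.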

Rattus norvegicus [4] = assay: The compound was evaluated for the percentage increase in gastric emptying for a dose of 10 mg/kg perorally in rat; assay type: functional, Stomach; settings: route oral
Method in brief: (§1)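 Wistar rats (160 ± 10 g) fasted overnight, dosed orally with vehicle or compound. After 60 min, gavage with 40 steel spheroids (1 mm) in 2 mL 3% carboxymethylcellulose. Killed by CO2 60 min later; spheroids left in the stomach were counted. Emptying is expressed as a percentage of paired controls.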

Rattus norvegicus [5] = species: Rattus norvegicus; assay: The compound was evaluated for the percentage inhibition in rat aorta stimulated with 30 uM 5-HT and tested at fixed concentration of 10 uM; assay type: functional
[6] = target: T1, Serotonin 1 (5-HT1) receptor; assay: The compound was evaluated for the binding affinity towards 5-hydroxytryptamine 1 using [3H]5-HT as radioligand; assay type: protein assay
Method in brief: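 Membranes were resuspended with 0.1% ascorbic acid and 10 μM pargyline. Incubated with 0.3 nM [3H]-5-HT and varying test concentrations at 37 °C for 10 min, then filtered and counted by scintillation.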

Rattus norvegicus [7] = species: Rattus norvegicus; assay: (§2) The compound was evaluated for the value in rat isolated esophageal tunica muscularis mucose; parameters: species or system Esophagus muscularis mucosa
Method in brief: (§3)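 Rat oesophageal tunica muscularis mucosae was isolated by removing the muscularis propria. Strips were held in Tyrode's solution (pH 7.4) at 37 °C, aerated with 95% O2/5% CO2, under 250 mg tension, and equilibrated 60 min. Relaxation of carbachol-induced contraction was measured. Paired concentration-effect curves were run in the same preparation, first to 5-HT, then to the test agonist. ECR = IC40 test agonist/IC40 5-HT. Mean of 8 experiments.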

Rattus norvegicus [8] = species: Rattus norvegicus; assay: The compound was evaluated for the intrinsic activity in rat isolated esophageal tunica muscularis mucose; assay type: functional
Method in brief: (§4)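 Inner smooth-muscle tube of rat oesophagus (external muscularis propria removed), held in Tyrode's solution at 37 °C, pH 7.4, aerated 95% O2/5% CO2, under 250 mg tension, equilibrated 60 min. Relaxation of carbachol-induced contraction measured from agonist concentration-effect curves. Means of 8 experiments (24 for 5-HT).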

Rattus norvegicus [9] = species: Rattus norvegicus; assay: Ability of compounds to relax oesophagus expressed as equipotent concentration ratio (ECR) where ECR = IC40 test agonist / IC40 5-HT; assay type: functional; method in brief: as §3
Rattus norvegicus [10] = species: Rattus norvegicus; assay: as §2; assay type: functional; method in brief: as §3
Rattus norvegicus [11] = species: Rattus norvegicus; assay: The compound was evaluated for pEC50 of 5-HT in rat isolated esophageal tunica muscularis mucose; settings: in vitro
[12] = target: Serotonin 3 (5-HT3) receptor (Rattus norvegicus) (UniProt P35563+Q9JJ16); assay: Inhibition dose for 50 percent antagonism for 5-hydroxytryptamine 3 receptor in vivo in rats; assay type: functional, organism-based
Method in brief: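 Male Sprague-Dawley rats (500–550 g) under urethane (1 g/kg ip), with heart rate taken from the carotid pressure signal. 5-HT 4 μg/kg iv bolus every 15 min elicited von Bezold-Jarisch bradycardia. […] ID50 by Litchfield-Wilcoxon.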

Cavia porcellus [13] = species: Cavia porcellus; assay: The compound was evaluated for the pA2 value that was estimated using 2-methyl-5-HT in five to seven different tissues in guinea pig ileum; assay type: functional; settings: read-out: pA2 (converted)
Method in brief: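 Guinea pig ileum in oxygenated physiological solution with 1 μM methysergide at 37 °C, isometric contractions at 0.5 g tension.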

Rattus norvegicus [14] = assay: The compound was evaluated for the percentage increase in gastric emptying for a dose of 10 mg/kg perorally in rat.; assay type: functional, Stomach; settings: route oral; method in brief: as §1
Rattus norvegicus [15] = assay: The compound was evaluated for the percentage increase in gastric emptying for a dose of 5 mg/kg perorally in rat.; assay type: functional, Stomach; settings: route oral; method in brief: as §1
Rattus norvegicus [16] = assay: The compound was evaluated for the percentage increase in gastric emptying for a dose of 7.5 mg/kg perorally in rat.; assay type: functional, Stomach; settings: route oral; method in brief: as §1
[17] = The compound was evaluated for equipotent concentration ratio (ECR). whereECR = IC40 test agonist / IC40 5-HT; assay type: functional
Method in brief: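 Rat oesophageal tunica muscularis mucosae precontracted with carbachol. Two concentration-effect curves were run in the same strip, first to 5-HT and then to 5-HT or the test agonist. […] Only paired experiments were used.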

Rattus norvegicus [18] = species: Rattus norvegicus; assay: Agonist potency in rat isolated esophageal tunica muscularis mucose.; assay type: functional; method in brief: as §4
Rattus norvegicus [19] = assay: The compound was evaluated for the percentage increase in gastric emptying for a dose of 5 mg/kg perorally in rat; assay type: functional, Stomach; settings: route oral; method in brief: as §1
Rattus norvegicus [20] = assay: The compound was evaluated for the percentage increase in gastric emptying for a dose of 7.5 mg/kg perorally in rat; assay type: functional, Stomach; settings: route oral; method in brief: as §1
Rattus norvegicus [21] = species: Rattus norvegicus; assay: The compound was evaluated for the value in rat isolated esophageal tunica muscularis mucose in rat; assay type: functional; method in brief: as §4
Rattus norvegicus [22] = assay: The compound was evaluated for the percentage increase in gastric emptying for a dose of 1 mg/kg perorally in rat; assay type: functional, Stomach; settings: route oral; method in brief: as §1

Chain of D(2) dopamine receptor (P61169 whole entry): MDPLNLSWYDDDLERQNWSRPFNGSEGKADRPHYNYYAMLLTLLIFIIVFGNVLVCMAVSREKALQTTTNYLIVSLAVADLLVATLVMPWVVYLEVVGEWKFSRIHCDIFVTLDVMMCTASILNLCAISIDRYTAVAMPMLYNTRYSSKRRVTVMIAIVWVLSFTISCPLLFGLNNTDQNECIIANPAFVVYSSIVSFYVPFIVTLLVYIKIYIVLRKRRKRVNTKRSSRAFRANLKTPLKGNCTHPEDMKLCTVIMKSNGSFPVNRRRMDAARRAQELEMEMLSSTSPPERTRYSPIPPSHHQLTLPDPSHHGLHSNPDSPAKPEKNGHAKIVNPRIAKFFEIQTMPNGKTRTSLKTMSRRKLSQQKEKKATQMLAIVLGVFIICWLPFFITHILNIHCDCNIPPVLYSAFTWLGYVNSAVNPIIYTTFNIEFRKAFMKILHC

SMILES | IC50 [1] | IC50 [2] [µM] | IC50 (D(2) dopamine receptor) [µM] | Inhibition (Cavia porcellus [3]) [%] | Increase (Rattus norvegicus [4]) [%] | Inhibition (Rattus norvegicus [5]) [%] | also measured
Clc1cccc(N2CCN(c3nc4ccccc4s3)CC2)c1 | > 10 µM | > 10 | > 10 | -21.9 | – | – | –
CCN(CC)CCNC(=O)c1cc(Cl)c(N)cc1OC [METOCLOPRAMIDE] | – | – | – | – | 37.1 | – | –
c1ccc2oc(N3CCN(Cc4ccc5c(c4)OCO5)CC3)nc2c1 | > 10 µM | > 10 | > 10 | 55.8 | 23.1 | 19.4 | –
CCOc1ccccc1N1CCN(c2nc3ccccc3s2)CC1 | – | > 10 | > 10 | -22.2 | – | 10.3 | IC50 [6]: > 10 µM
Cc1[nH]c2ccc(O)cc2c1CCN | – | – | – | – | – | – | CL (Rattus norvegicus [7]): 4.9%; Intrinsic activity (Rattus norvegicus [8]): 1; Ratio (Rattus norvegicus [9]): 643
O=C(c1ccc(F)cc1)C1CCN(CCn2c(=O)[nH]c3ccccc3c2=O)CC1 [KETANSERIN] | – | – | – | – | – | 90 | –
COc1ccccc1N1CCN(c2nc3ccccc3o2)CC1 | > 10 µM | > 10 | > 10 | 25.6 | – | 14.7 | –
NCCc1c[nH]c2ccc(O)cc12 [SEROTONIN] | – | – | – | – | – | – | Intrinsic activity (Rattus norvegicus [10]): 1; pEC50 (Rattus norvegicus [11]): 7.91
COc1ccccc1N1CCN(c2nc3ccccc3s2)CC1 | > 10 µM | > 10 | > 10 | 43 | -27.5 | 7.1 | –
c1ccc(CN2CCN(c3nc4ccccc4s3)CC2)cc1 | > 0.00001 M | 0.033 | > 10 | 74.4 | 44.6 | 14.8 | ID50 [12]: 0.16 mg/kg; Kb (Cavia porcellus [13]): 0.501 µM
c1ccc2sc(N3CCN(Cc4ccc5c(c4)OCO5)CC3)nc2c1 | > 10 µM | 0.95 | > 10 | 74.5 | – | 21.2 | ID50 [12]: 0.18 mg/kg; Kb (Cavia porcellus [13]): 0.316 µM; Increase (Rattus norvegicus [14]): 62.8%; Increase (Rattus norvegicus [15]): 45%; Increase (Rattus norvegicus [16]): 43.3%; Intrinsic activity (Rattus norvegicus [8]): 0.91; Ratio [17]: 22; EC50 (Rattus norvegicus [18]): 0.263 µM
COc1cc(N)c(Cl)cc1C(=O)NC1CCN(CCCOc2ccc(F)cc2)CC1OC (stereo not given) [CISAPRIDE] | – | – | – | 98.1 | 67 | – | Kb (Cavia porcellus [13]): 0.001 µM; Increase (Rattus norvegicus [19]): 47.2%; Increase (Rattus norvegicus [20]): 59.5%; Intrinsic activity (Rattus norvegicus [8]): 0.92; EC50 (Rattus norvegicus [21]): 0.0589 µM
c1ccc(CN2CCN(c3nc4ccccc4o3)CC2)cc1 | > 10 µM | > 10 | > 10 | 48.8 | 15.1 | 21.9 | –
Cc1nccn1CC1CCc2c(c3ccccc3n2C)C1=O (stereo not given) [ONDANSETRON] | – | – | – | – | – | – | Increase (Rattus norvegicus [22]): 44.2%
Oc1ccccc1N1CCN(c2nc3ccccc3s2)CC1 | > 10 µM | > 10 | > 10 | 40.8 | -14.2 | 49.3 | –
Oc1ccccc1N1CCN(c2nc3ccccc3o2)CC1 | > 10 µM | > 10 | > 10 | 46.1 | -30.2 | 29.1 | –
